The values that follow come from PMC2871064 (Cancer research, 2010).

For one test, the system named is A375 cells. Briefly: Binding of [^131I]MIP-1145 to amelanotic A375 cells. It counts as cell-based, human. The method, boiled down: (§1)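 Cells per well: 50,000 for SK-MEL-3, 25,000 for A375, attached overnight. Time course: up to 6 h at 37 °C with 11.5 nM tracer (~9 × 10⁵ CPM/well) in D-MEM/0.5% BSA. Acid wash (50 mM glycine, 150 mM NaCl, pH 3.0, 4 °C, 5 min) strips the surface fraction for gamma counting; cells are scintillation-counted. Competition: 2 h, 3.6 nM tracer plus 1.6–1,600 nM unlabeled compound.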

A further test has as its system SK-MEL-3 cells. Nature of the test: Binding of [^131I]MIP-1145 to melanotic SK-MEL-3 cells. It counts as cell-based, human. Summed up: as §1
The next test relates to stage 4 melanoma. Particulars: cited from earlier work.
Setting [1] is: 2 hours, 3.6 nM tracer, up to 1.6 uM cold compound.

Where two headings read alike, the source gives them in different places.

Take `CCN(CC)CCNC(=O)c1cc(I)c(NC(=O)c2ccc(F)cc2)cc1OC` [MIP-1145, N-(2-diethylamino-ethyl)-4-(4-fluoro-benzamido)-5-iodo-2-methoxy-benzamide]: the “Competition by non-radiolabeled MIP-1145 for [^131I]MIP-1145 binding” value in the test on A375 cells (setting [1]) and in the test with SK-MEL-3 cells (setting [1]) was “very little competition” throughout. The “Cell associated fraction of the total added” value in the test on A375 cells (after 6 hours, 11.5 nM) was “about 13%”; with SK-MEL-3 cells (after 6 hours, 11.5 nM), “approximately 43%”.
As to `CN(C)/N=N/c1[nH]cnc1C(N)=O` [Dacarbazine], in the test with stage 4 melanoma (stage 4 melanoma patients), the Objective response rate is on record as 16%.
For interferon alpha-2b, the Objective response rate with stage 4 melanoma (stage 4 disease, high-dose) was 14%.
